Values joined by “and” are separate entries in the source; they are usually repeats but may differ in a detail not shown here. Identical values can stand only once.
Experiments:
Type in all cases: functional, cell-based
A2780 [1] = assay: In vitro inhibition of human ovarian cell line A2780
In short: (§1)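 Single viable cells seeded at 4000-5000/well in DMEM with 10% fetal calf serum and left to attach overnight. Compounds dissolved in water and added at once, 10 concentrations per drug, 4 wells per concentration, 96 h exposure. Cell number in treated versus control wells read by sulforhodamine B staining; IC50 is the concentration cutting absorbance by 50% relative to controls.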

CH1 [2] = assay: In vitro inhibition of human ovarian cell line, resistant to doxorubicin (CH1doxR).; in short: as §1
A2780 [3] = assay: In vitro inhibition of human ovarian cell line, resistant to cisplatin (A2780cisR).; in short: as §1
SK-OV-3 = assay: In vitro inhibition of human ovarian cell line SKOV-3.; in short: as §1
CH1 [4] = assay: In vitro inhibition of human ovarian cell line (CH1); in short: as §1
CH1 [5] = assay: In vitro inhibition of human ovarian cell line, resistant to cisplatin (CH1cisR).; in short: as §1
CH1 [6] = assay: Resistance factor, (IC50 of CH1 doxR / IC50 of CH1); settings: Homo sapiens
CH1 [7] = assay: Resistance factor, (IC50 of CH1 cisR / IC50 of CH1); settings: Homo sapiens; CH1cisR
A2780 [8] = assay: Resistance factor, (IC50 of A2780 cisR cisR / IC50 of A2780); settings: Homo sapiens

IC50 (A2780 [1]) | IC50 (CH1 [2]) | IC50 (A2780 [3]) | IC50 (SK-OV-3) | IC50 (CH1 [4]) | IC50 (CH1 [5]) | Substance | Resistance factor (CH1 [6]) | Resistance factor (CH1 [7]) | Resistance factor (A2780 [8])
> 25 µM | 0.71 µM | 11 µM | 3.5 µM | 2.05 µM | 2.15 µM | 4'-chloro-2,2':6,2''-Terpyridineplatinum (II) complex [listing 2 of 4 here] | – | – | –
4.75 µM | – | 6.6 µM | 1.8 µM | 2.15 µM | – | 4'-chloro-2,2':6,2''-Terpyridineplatinum (II) complex [listing 3 of 4 here] | – | – | –
39 µM | 1.05 µM | 29.5 µM | – | 5 µM | 5.8 µM | (2,2':6',2''-terpyridine)platinum (II) complex [listing 1 of 10 here] | – | – | –
– | 5.7 µM | > 100 µM | 24 µM | 17.5 µM | 18 µM | (2,2':6',2''-terpyridine)platinum (II) complex [listing 3 of 10 here] | – | – | –
– | 17.5 µM | – | – | > 100 µM | > 100 µM | (2,2':6',2''-terpyridine)platinum (II) complex [listing 4 of 10 here] | – | – | –
16 µM | 3.95 µM | 21.5 µM | 13 µM | 6.1 µM | 7.5 µM | (2,2':6',2''-terpyridine)platinum (II) complex [listing 6 of 10 here] | – | – | –
5.8 µM | 0.85 µM | 6.7 µM | 9.2 µM | 2.1 µM | 2.1 µM | (2,2':6',2''-terpyridine)platinum (II) complex [listing 7 of 10 here] | – | – | –
11.5 µM | 3.75 µM | 23.5 µM | 15 µM | 5.2 µM | 4.5 µM | (2,2':6',2''-terpyridine)platinum (II) complex [listing 9 of 10 here] | – | – | –
0.53 µM | 0.5 µM | 8.8 µM | 2.25 µM | 0.4 µM | 1.2 µM | CISPLATIN [listing 1 of 2 here] | – | – | –

Continued, substance first:

Substance | IC50 (A2780 [1]) | IC50 (CH1 [2]) | IC50 (A2780 [3]) | IC50 (SK-OV-3) | IC50 (CH1 [4]) | IC50 (CH1 [5]) | Resistance factor (CH1 [6]) | Resistance factor (CH1 [7]) | Resistance factor (A2780 [8])
4'-chloro-2,2':6,2''-Terpyridineplatinum (II) complex [listing 1 of 4 here] | 2.4 µM | 0.46 µM | 1.4 µM | 5.1 µM | 1.4 µM | 1.8 µM | – | – | –
4'-chloro-2,2':6,2''-Terpyridineplatinum (II) complex [listing 4 of 4 here] | – | – | – | – | – | – | 0.3 | 1 (2×) and 1.3 | 1.4 and 0.6
(2,2':6',2''-terpyridine)platinum (II) complex [listing 2 of 10 here] | 21.5 µM | 5.4 µM | – | > 100 µM | 15.5 µM | 14 µM | – | – | –
(2,2':6',2''-terpyridine)platinum (II) complex [listing 5 of 10 here] | 40 µM | 5 µM | 92 µM | 17 µM | 14 µM | 12.5 µM | – | – | –
(2,2':6',2''-terpyridine)platinum (II) complex [listing 8 of 10 here] | 27 µM | 1.5 µM | 25 µM | 13.5 µM | 7.2 µM | 8.9 µM | – | – | –
(2,2':6',2''-terpyridine)platinum (II) complex [listing 10 of 10 here] | – | – | – | – | – | – | – | 0.9 (3×) and 1 (2×) and 1.2 (3×) | 1.3 [middle of 6 runs]
CARBOPLATIN [listing 1 of 2 here] | 35 µM | 6 µM | > 100 µM | > 100 µM | 6.2 µM | 14 µM | – | – | –
CARBOPLATIN [listing 2 of 2 here] | – | – | – | – | – | – | 1 | 2.3 | –
CISPLATIN [listing 2 of 2 here] | – | – | – | – | – | – | 1.2 | 3 | 16.6
